pIC50, pKi: −log10 of the molar value.
What was measured:
[1] = tested on: Bacteria; assay: Inhibition of NDM-1 (unknown origin) expressed in Escherichia coli BL21 (DE3) at 10 uM incubated for 3 mins by spectrophotometric analysis relative to control
Outline: (§1)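 NDM-1 (1 nM, His-tagged, expressed in E. coli BL21(DE3) with 1 mM IPTG for 3 h at 37 °C, purified, kept with 50 µM ZnSO4). Run in 100 mM phosphate pH 7 with 50 µM ZnSO4, 3 min enzyme–inhibitor preincubation, then 100 µM imipenem. Initial rates at 297 nm over 600 s, 25 °C. Triplicate seven-point IC50 converted to Ki (Cheng–Prusoff); percent inhibition at 10 µM.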

[2] = Inhibition of NDM-1 (unknown origin) expressed in Escherichia coli BL21 (DE3) incubated for 3 mins by spectrophotometric analysis; set-up: species or system Bacteria; conditions: for pKi: read-out: Ki; outline: as §1
[3] = target: Class A carbapenemase KPC-2 (Escherichia coli) (UniProt A8DS27); assay: Inhibition of KPC-2 (unknown origin) expressed in Escherichia coli BL21 (DE3) at 10 uM incubated for 3 mins by spectrophotometric analysis relative to control
Outline: (§2)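 Preincubated 3 min with inhibitor in 100 mM phosphate pH 7. Imipenem 100 µM; hydrolysis followed at 297 nm for 600 s at 25 °C. IC50 from seven concentrations in triplicate; Ki by Cheng–Prusoff. Percent inhibition read at 10 µM.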

[4] = tested on: Bacteria; assay: Inhibition of OXA-48 (unknown origin) expressed in Escherichia coli BL21 (DE3) at 10 uM incubated for 3 mins by spectrophotometric analysis relative to control
Outline: (§3)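 OXA-48 at 5.8 nM (His-tagged, expressed in BL21(DE3), purified in K2SO4 buffers) in 100 mM phosphate pH 7 plus 50 mM NaHCO3. Inhibitor preincubated 3 min; substrate 100 µM imipenem; initial velocities at 297 nm, 600 s, 25 °C. Seven inhibitor concentrations in triplicate give IC50, converted to Ki by Cheng–Prusoff; percent inhibition at 10 µM.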

[5] = target: Class A carbapenemase KPC-2 (Escherichia coli, UniProt A8DS27); assay: Inhibition of KPC-2 (unknown origin) expressed in Escherichia coli BL21 (DE3) incubated for 3 mins by spectrophotometric analysis; conditions: for pKi: read-out: Ki; outline: as §2
[6] = Inhibition of OXA-48 (unknown origin) expressed in Escherichia coli BL21 (DE3) incubated for 3 mins by spectrophotometric analysis; set-up: species or system Bacteria; conditions: for pKi: read-out: Ki; outline: as §3

Structure (SMILES) | inhibition [1] [%] | inhibition [3] [%] | inhibition [4] [%] | pKi [5] | Ki [5] | pIC50 [2] | pKi [2] | pKi [6] | Ki [6] | Ki [2]
COc1ccc(N2/C(=N/c3ccc(Br)cc3)CC2c2ccc(Cl)cc2Cl)cc1 (racemic) | > 50 | 30 | 46 |  |  |  | 6.24 |  |  | 
c1ccc(/N=C2\CC(c3ccccc3)N2c2ccc3c(c2)OCCO3)cc1 (racemic) | > 50 | > 50 | 37 | 5.44 |  |  | 6.14 |  |  | 
COc1ccc(N2/C(=N/c3ccc(I)cc3)CC2c2cc(Cl)cc(Cl)c2)cc1 (racemic) | > 50 | 42 | > 50 |  |  |  | 5.69 | 6.28 |  | 
c1ccc(/N=C2\CC(c3ccccc3)N2c2ccc3c(c2)OCO3)cc1 (racemic) | > 50 |  |  |  | Not Active |  | 5.62 |  | Not Active | 
CCOc1ccc(N2/C(=N/c3ccc(Cl)cc3)CC2c2ccc3ccccc3c2)cc1 (racemic) | > 50 | > 50 | 30 | 5.71 |  |  | 6.57 |  |  | 
COc1ccc(N2/C(=N/c3ccc(C(F)(F)F)cc3)CC2c2ccc(Cl)cc2)cc1 (racemic) | > 50 | > 50 | 32 | 5.63 |  |  | 6.49 |  |  | 
COc1ccc(/N=C2\CC(c3ccc(Cl)cc3)N2c2ccc(OC)cc2)cc1 (racemic) | > 50 |  | 31 |  | Not Active |  | 6.07 |  |  | 
COc1ccc(N2/C(=N/c3ccc(I)cc3)CC2c2ccc(F)cc2)cc1 (racemic) | > 50 | > 50 | > 50 | 5.19 |  |  | 6.30 | 6.35 |  | 
c1ccc(COc2ccc(N3/C(=N/c4ccccc4)CC3c3ccccc3)cc2)cc1 (racemic) | > 50 | > 50 | 31 | 5.94 |  |  | 6.70 |  |  | 
COc1cc(N2/C(=N/c3ccccc3)CC2c2ccccc2)cc(OC)c1OC (racemic) |  |  |  |  | Not Active |  |  |  | Not Active | Not Active
COc1ccc(N2/C(=N/c3ccc(C(F)(F)F)cc3)CC2c2ccc(Cl)cc2Cl)cc1 (racemic) | > 50 | > 50 | > 50 | 5.22 |  |  | 6.43 | 6.19 |  | 
CCOc1ccc(N2/C(=N/c3ccc(I)cc3)CC2c2ccc3ccccc3c2)cc1 (racemic) | > 50 | > 50 | > 50 | 5.74 |  |  | 6.60 | 6.15 |  | 
OCc1ccc(N2/C(=N/c3ccc(I)cc3)CC2c2ccc(Cl)cc2Cl)cc1 (racemic) | > 50 | > 50 |  | 5.41 |  |  | 5.89 |  | Not Active | 
COc1ccc(N2/C(=N/c3ccc(I)cc3)CC2c2ccc(Cl)cc2)cc1 (racemic) | > 50 | > 50 | > 50 | 5.75 |  |  | 6.48 | 6.08 |  | 
O=C(O)c1ccc(N2/C(=N/c3ccc(I)cc3)CC2c2ccc(Cl)cc2Cl)cc1 (racemic) | > 50 | > 50 |  | 5.38 |  |  | 7.46 |  | Not Active | 
CCOc1ccc(N2/C(=N/c3ccc(OC)cc3)CC2c2ccc3ccccc3c2)cc1 (racemic) | > 50 | > 50 | > 50 | 5.74 |  |  | 6.57 | 6.08 |  | 
COc1ccc(N2/C(=N/c3ccc(I)cc3)CC2c2ccc(I)cc2)cc1 (racemic) | > 50 | > 50 | > 50 | 5.25 |  |  | 6.43 | 6.29 |  | 
COc1ccc(N2/C(=N/c3ccc(Br)cc3)CC2c2ccc(Cl)cc2)cc1 (racemic) | > 50 | > 50 | > 50 | 5.81 |  |  | 6.52 | 6.08 |  | 
COc1ccc(N2/C(=N/c3ccc(Cl)cc3)CC2c2ccc(Cl)cc2)cc1 (racemic) | > 50 | > 50 | 27 | 5.71 |  |  | 6.62 |  |  | 

Continued, in another order:

inhibition [1] [%] | inhibition [3] [%] | inhibition [4] [%] | pKi [5] | Ki [5] | pIC50 [2] | Structure (SMILES) | pKi [2] | pKi [6] | Ki [6] | Ki [2]
> 50 |  |  |  |  |  | Ic1ccc(N2/C(=N/c3ccccc3)CC2c2ccccc2)cc1 (racemic) | 5.72 |  |  | 
> 50 | > 50 | 45 | 5.85 |  |  | CCOc1ccc(N2/C(=N/c3ccccc3)CC2c2ccccc2)cc1 (racemic) | 6.00 |  |  | 
> 50 | > 50 | 28 | 5.44 |  |  | COc1cccc(N2/C(=N/c3ccccc3)CC2c2ccccc2)c1 (racemic) | 6.19 |  |  | 
> 50 | > 50 | 20 | 5.85 |  |  | COc1ccc(N2/C(=N/c3ccccc3)CC2c2cc(Cl)cc(Cl)c2)cc1 (racemic) | 6.00 |  |  | 
> 50 | 45 | 26 |  |  |  | Oc1ccc(N2/C(=N/c3ccccc3)CC2c2ccccc2)cc1 (racemic) | 6.44 |  |  | 
> 50 | > 50 | > 50 | 5.66 |  |  | COc1ccc(N2/C(=N/c3ccccc3)CC2c2ccc3ccccc3c2)cc1 (racemic) | 6.00 | 5.89 |  | 
> 50 | > 50 | 18 | 5.40 |  |  | COc1ccc(N2/C(=N/c3ccc(Cl)cc3)CC2c2ccc3ccccc3c2)cc1 (racemic) | 6.14 |  |  | 
95 |  |  |  |  | > 5.30 | COc1ccc(N2/C(=N/c3ccccc3)C[C@@H]2c2ccccc2)cc1 |  |  |  | 
 |  |  |  | Not Active |  | COc1ccc(N2/C(=N/c3ccccc3)CC2c2cccnc2)cc1 (racemic) |  |  | Not Active | Not Active
> 50 | > 50 | > 50 | 5.80 |  |  | COc1ccc(N2/C(=N/c3ccc(I)cc3)CC2c2ccc3ccccc3c2)cc1 (racemic) | 6.64 | 6.07 |  | 
90 | > 50 |  | 5.44 |  |  | COc1ccc(N2/C(=N/c3ccccc3)CC2c2ccccc2)cc1 (racemic) | 6.00 |  | Not Active | 
> 50 | > 50 | 33 | 6.14 |  |  | COc1ccc(N2/C(=N/c3ccccc3)CC2c2ccc(I)cc2)cc1 (racemic) | 6.31 |  |  | 
> 50 |  |  |  | Not Active |  | COc1ccc(N2/C(=N/c3ccccc3)CC2c2ccc(Cl)cc2)cc1 (racemic) | 6.00 |  | Not Active | 
> 50 | > 50 | > 50 | 5.28 |  |  | COc1ccc(N2/C(=N/c3ccc(Br)cc3)CC2c2ccc3ccccc3c2)cc1 (racemic) | 6.28 | 6.41 |  | 
> 50 | > 50 | > 50 | 5.62 |  |  | c1ccc(/N=C2\CC(c3ccccc3)N2c2ccccc2)cc1 (racemic) | 5.34 | 6.10 |  | 
> 50 |  |  |  | Not Active |  | COc1ccc(N2/C(=N/c3ccccc3)CC2c2ccccc2)cc1OC (racemic) | 5.62 |  | Not Active | 
 |  |  |  | Not Active |  | COc1ccc(N2/C(=N/c3ccccc3)CC2c2ccc(F)cc2)cc1 (racemic) |  |  |  | Not Active
> 50 |  |  |  | Not Active |  | COc1ccc(C2C/C(=N\c3ccccc3)N2c2ccc(OC)cc2)cc1 (racemic) | 5.62 |  | Not Active | 
> 50 |  |  |  |  |  | CCOc1ccc(N2/C(=N/c3ccccc3)CC2c2ccc3ccccc3c2)cc1 (racemic) | 5.62 |  |  | 
95 |  |  |  |  | > 5.30 | COc1ccc(N2/C(=N/c3ccccc3)C[C@H]2c2ccccc2)cc1 |  |  |  | 
> 50 | 50 |  |  |  |  | CSc1ccc(N2/C(=N/c3ccccc3)CC2c2ccccc2)cc1 (racemic) | > 6.30 |  | Not Active | 

Reference: ChEMBL document CHEMBL4814064, “Azetidinimines as a novel series of non-covalent broad-spectrum inhibitors of β-lactamases with submicromolar activities against carbapenemases KPC-2 (class A), NDM-1 (class B) and OXA-48 (class D)” (Eur J Med Chem, 2021)
